According to ChEMBL document CHEMBL4411315, “Discovery of Novel Dual Histone Deacetylase and Mammalian Target of Rapamycin Target Inhibitors as a Promising Strategy for Cancer Therapy” (J Med Chem, 2019):
Calls of active or inactive are those of the source. The rule behind the calls is not given here.

Legend:
[1] = target: Serine/threonine-protein kinase mTOR (Homo sapiens, UniProt P42345); assay: Inhibition of mTOR in human MV4-11 cells assessed as decrease in 4EBP1 phosphorylation at ser 65 residues at 0.01 to 10 uM after 24 hrs by Western blot analysis; assay type: cell-based
Method in brief: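 Treatment of MV4-11 cells lasted 24 h at 0.01, 0.1, 1 and 10 μM. Lysis in RIPA buffer and BCA quantitation, then 30 μg protein by SDS-PAGE, PVDF transfer, 5% milk block, primary antibody overnight at 4 °C, HRP secondary 1 h and ECL detection. p-p70S6K (T389), p-4EBP1 (S65), p-Akt (S473) and p-ERK were probed.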

MM1.S [2] = assay: Induction of apoptosis in human MM1S cells assessed as early apoptotic cells at 20 nM after 48 hrs by Annexin V-FITC/propidium iodide staining-based flow cytometric analysis (reference value: 0.38%); assay type: functional
Histone deacetylase 8 = Histone deacetylase 8 (Homo sapiens, UniProt Q9BY41); assay: Inhibition of recombinant full length C-terminal His-tagged human HDAC8 expressed in baculovirus expression system using Ac-peptide-AMC as substrate preincubated for 15 mins followed by substrate addition and measured after 1 hr by fluorescence assay
Histone deacetylase 8, sequence (Q9BY41 whole entry): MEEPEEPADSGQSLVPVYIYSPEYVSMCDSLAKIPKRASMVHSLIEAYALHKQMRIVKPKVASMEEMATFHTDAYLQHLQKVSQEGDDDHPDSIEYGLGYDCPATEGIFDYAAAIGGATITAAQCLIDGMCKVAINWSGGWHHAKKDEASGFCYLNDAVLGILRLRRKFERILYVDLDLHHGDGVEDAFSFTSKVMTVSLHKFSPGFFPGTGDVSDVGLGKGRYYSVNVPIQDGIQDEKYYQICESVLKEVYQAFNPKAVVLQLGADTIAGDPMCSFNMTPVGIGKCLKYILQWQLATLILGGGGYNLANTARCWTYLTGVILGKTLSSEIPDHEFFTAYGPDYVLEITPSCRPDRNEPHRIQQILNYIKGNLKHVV

MV4-11 [3] = assay: Induction of apoptosis in human MV4-11 cells assessed as early apoptotic cells at 10 nM after 48 hrs by Annexin V-FITC/propidium iodide staining-based flow cytometric analysis (reference value: 10.7%); assay type: functional
MV4-11 [4] = assay: Induction of apoptosis in human MV4-11 cells assessed as early apoptotic cells at 160 nM after 48 hrs by Annexin V-FITC/propidium iodide staining-based flow cytometric analysis (reference value: 10.7%); assay type: functional
MV4-11 [5] = assay: Induction of apoptosis in human MV4-11 cells assessed as necrotic cells at 320 nM after 48 hrs by Annexin V-FITC/propidium iodide staining-based flow cytometric analysis (reference value: 0.17%); assay type: functional
MV4-11 [6] = assay: Induction of apoptosis in human MV4-11 cells assessed as necrotic cells at 40 nM after 48 hrs by Annexin V-FITC/propidium iodide staining-based flow cytometric analysis (reference value: 0.17%); assay type: functional
MM1.S [7] = assay: Cell cycle arrest in human MM1S cells assessed as accumulation at G0/G1 phase at 1.25 nM after 24 hrs by propidium iodide/RNase staining-based FACS analysis (reference value: 49.22%); assay type: functional
MV4-11 [8] = assay: Cell cycle arrest in human MV4-11 cells assessed as accumulation at S phase at 10 nM after 24 hrs by propidium iodide/RNase staining-based FACS analysis (reference value: 36.42%); assay type: functional
MV4-11 [9] = assay: Induction of apoptosis in human MV4-11 cells assessed as late apoptotic cells at 80 nM after 48 hrs by Annexin V-FITC/propidium iodide staining-based flow cytometric analysis (reference value: 5.03%); assay type: functional
MV4-11 [10] = assay: Induction of apoptosis in human MV4-11 cells assessed as necrotic cells at 20 nM after 48 hrs by Annexin V-FITC/propidium iodide staining-based flow cytometric analysis (reference value: 0.17%); assay type: functional
MM1.S [11] = assay: Induction of apoptosis in human MM1S cells assessed as necrotic cells at 40 nM after 48 hrs by Annexin V-FITC/propidium iodide staining-based flow cytometric analysis (reference value: 0.32%); assay type: functional
MV4-11 [12] = assay: Cell cycle arrest in human MV4-11 cells assessed as accumulation at S phase at 5 nM after 24 hrs by propidium iodide/RNase staining-based FACS analysis (reference value: 36.42%); assay type: functional
MM1.S [13] = assay: Induction of apoptosis in human MM1S cells assessed as late apoptotic cells at 320 nM after 48 hrs by Annexin V-FITC/propidium iodide staining-based flow cytometric analysis (reference value: 0.42%); assay type: functional
MM1.S [14] = assay: Induction of apoptosis in human MM1S cells assessed as late apoptotic cells at 40 nM after 48 hrs by Annexin V-FITC/propidium iodide staining-based flow cytometric analysis (reference value: 0.42%); assay type: functional
MM1.S [15] = assay: Cell cycle arrest in human MM1S cells assessed as accumulation at G0/G1 phase at 2.5 nM after 24 hrs by propidium iodide/RNase staining-based FACS analysis (reference value: 49.22%); assay type: functional
MV4-11 [16] = assay: Induction of apoptosis in human MV4-11 cells assessed as viable cells at 10 nM after 48 hrs by Annexin V-FITC/propidium iodide staining-based flow cytometric analysis (reference value: 84.1%); assay type: functional; settings: MV4-11, 48 h, read-out: Activity
MM1.S [17] = assay: Induction of apoptosis in human MM1S cells assessed as necrotic cells at 80 nM after 48 hrs by Annexin V-FITC/propidium iodide staining-based flow cytometric analysis (reference value: 0.32%); assay type: functional
MM1.S [18] = assay: Cell cycle arrest in human MM1S cells assessed as accumulation at S phase at 1.25 nM after 24 hrs by propidium iodide/RNase staining-based FACS analysis (reference value: 24.49%); assay type: functional
MM1.S [19] = assay: Induction of apoptosis in human MM1S cells assessed as early apoptotic cells at 10 nM after 48 hrs by Annexin V-FITC/propidium iodide staining-based flow cytometric analysis (reference value: 0.38%); assay type: functional
MM1.S [20] = assay: Induction of apoptosis in human MM1S cells assessed as viable cells at 80 nM after 48 hrs by Annexin V-FITC/propidium iodide staining-based flow cytometric analysis (reference value: 98.9%); assay type: functional; settings: read-out: Activity
[21] = target: Polyamine deacetylase HDAC10 (Homo sapiens, UniProt Q969S8); assay: Inhibition of recombinant full length N-terminal FLAG-tagged human HDAC10 expressed in baculovirus infected sf9 cells using Ac-peptide-AMC as substrate preincubated for 15 mins followed by substrate addition and measured after 1 hr by fluorescence assay
Polyamine deacetylase HDAC10, sequence (Q969S8 whole entry): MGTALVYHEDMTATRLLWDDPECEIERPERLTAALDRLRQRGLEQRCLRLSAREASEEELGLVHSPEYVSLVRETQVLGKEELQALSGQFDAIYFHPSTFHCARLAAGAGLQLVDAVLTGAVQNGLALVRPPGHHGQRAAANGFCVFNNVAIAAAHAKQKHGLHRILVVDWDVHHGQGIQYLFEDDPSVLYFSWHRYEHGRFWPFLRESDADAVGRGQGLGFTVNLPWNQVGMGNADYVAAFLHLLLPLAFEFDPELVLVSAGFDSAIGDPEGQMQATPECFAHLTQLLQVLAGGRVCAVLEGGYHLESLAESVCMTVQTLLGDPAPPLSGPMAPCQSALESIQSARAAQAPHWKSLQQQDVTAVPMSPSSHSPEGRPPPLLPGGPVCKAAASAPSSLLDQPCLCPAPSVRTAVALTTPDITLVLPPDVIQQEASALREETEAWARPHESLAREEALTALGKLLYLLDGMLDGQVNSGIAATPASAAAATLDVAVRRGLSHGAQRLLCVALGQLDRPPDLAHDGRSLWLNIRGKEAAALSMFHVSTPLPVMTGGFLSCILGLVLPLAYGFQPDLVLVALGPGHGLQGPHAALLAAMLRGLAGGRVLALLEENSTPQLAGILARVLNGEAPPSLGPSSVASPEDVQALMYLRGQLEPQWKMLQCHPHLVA

MV4-11 [22] = assay: Cell cycle arrest in human MV4-11 cells assessed as accumulation at G2/M phase at 2.5 nM after 24 hrs by propidium iodide/RNase staining-based FACS analysis (reference value: 18.79%); assay type: functional
MV4-11 [23] = assay: Induction of apoptosis in human MV4-11 cells assessed as early apoptotic cells at 80 nM after 48 hrs by Annexin V-FITC/propidium iodide staining-based flow cytometric analysis (reference value: 10.7%); assay type: functional
MM1.S [24] = assay: Cell cycle arrest in human MM1S cells assessed as accumulation at G2/M phase at 2.5 nM after 24 hrs by propidium iodide/RNase staining-based FACS analysis (reference value: 26.29%); assay type: functional
MV4-11 [25] = assay: Induction of apoptosis in human MV4-11 cells assessed as late apoptotic cells at 10 nM after 48 hrs by Annexin V-FITC/propidium iodide staining-based flow cytometric analysis (reference value: 5.03%); assay type: functional
MM1.S [26] = assay: Cell cycle arrest in human MM1S cells assessed as accumulation at G2/M phase at 1.25 nM after 24 hrs by propidium iodide/RNase staining-based FACS analysis (reference value: 26.29%); assay type: functional
MM1.S [27] = assay: Induction of apoptosis in human MM1S cells assessed as early apoptotic cells at 80 nM after 48 hrs by Annexin V-FITC/propidium iodide staining-based flow cytometric analysis (reference value: 0.38%); assay type: functional
OCI-AML2 = assay: Antiproliferative activity against human OCI-AML2 cells after 72 hrs by MTT assay; assay type: functional, cell-based; settings: OCI-AML2, 72 h

With C[C@@H]1CN(C(=O)Nc2ccc(-c3nc(N4CCOCC4)c4cnn(CCCCCCC(=O)NO)c4n3)cc2)CCO1 the inhibition [1] was “Active”, the Activity (MM1.S [2]) was 1.61% and the IC50 (Histone deacetylase 8) was 1.28 nM. It also gave an Activity (MV4-11 [3]) of 14.8%, an Activity (MV4-11 [4]) of 34.7% and an Activity (MV4-11 [5]) of 1.62%. For the same molecule, the Activity (MV4-11 [6]) was 2.05%, the Activity (MM1.S [7]) was 53.85% and the Activity (MV4-11 [8]) was 23.42%. For the same molecule, the Activity (MV4-11 [9]) was 56.5%, the Activity (MV4-11 [10]) was 2.84% and the Activity (MM1.S [11]) was 2.08%. For the same molecule, the Activity (MV4-11 [12]) was 21.32%, the Activity (MM1.S [13]) was 62% and the Activity (MM1.S [14]) was 23%. It also gave an Activity (MM1.S [15]) of 52.62%, a viability at 0.01 µM (MV4-11 [16]) of 75.2% and an Activity (MM1.S [17]) of 1.78%. It also gave an Activity (MM1.S [18]) of 22.05%, an Activity (MM1.S [19]) of 3.09% and a viability at 0.08 µM (MM1.S [20]) of 49.7%. The IC50 [21] was 0.58 nM, the Activity (MV4-11 [22]) was 18.2% and the Activity (MV4-11 [23]) was 37.6%. The Activity (MM1.S [24]) was 25.8%, the Activity (MV4-11 [25]) was 9.91% and the Activity (MM1.S [26]) was 24.1%. It also gave an Activity (MM1.S [27]) of 7.95% and an IC50 (OCI-AML2) of 9.01 nM.
